Assay [1] in a line: Antiplatelet activity in human whole blood assessed as inhibition of ADP-induced platelet aggregation at 10 ug/ml treated for 2 mins before ADP challenge measured after 6 mins by whole blood aggregometer. It counts as functional. In short, it runs like this: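 Whole blood diluted 1:1 with pre-warmed PBS (pH 7.4) at 37 °C. Stirred at 1000 rpm until baseline reached. Test sample or control added with 2 min incubation, then ADP (10 µM final) to start aggregation. Impedance (ohms) followed for 6 min, taken from lowest point to end of interval. Blood used within 4 h of collection; controls run between samples; three runs per assay.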

Assay [2] is described as follows: Ratio of compound to aspirin for human whole blood. It counts as functional, Platelet.

For the molecule `COc1ccc(-c2cc(-c3ccccc3)nc(N)n2)c(O)c1`, the inhibition at 10 µg/mL in assay [1] came out at 42.7%.

Take `COc1ccc(-c2cc(-c3cc(OC)ccc3O)nc(N)n2)cc1`: in assay [1], the inhibition at 10 µg/mL worked out at 64.3%.

Turning to `COc1ccc(O)c(-c2cc(-c3ccccc3Cl)nc(N)n2)c1`, the inhibition at 10 µg/mL in assay [1] is 55.1%.

With `COc1ccc(O)c(-c2cc(-c3cccc(Cl)c3)nc(N)n2)c1`, the inhibition at 10 µg/mL in assay [1] was found to be 66.8%.

`COc1ccc(O)c(-c2cc(-c3ccc(F)cc3)nc(N)n2)c1`: the inhibition at 10 µg/mL in assay [1] was determined as 8.79%.

Consider `COc1ccc(O)c(-c2cc(-c3ccco3)nc(N)n2)c1`, for which the inhibition at 10 µg/mL in assay [1] amounted to 1.46%.

Turning to `COc1ccc(-c2cc(-c3ccc(Cl)cc3)nc(N)n2)c(O)c1`, the inhibition at 10 µg/mL in assay [1] turned out to be 8.42%.

`COc1ccc(-c2cc(-c3cccc(C)c3)nc(N)n2)c(O)c1`: the inhibition at 10 µg/mL in assay [1] was 23.1%.

As to `COc1ccc(-c2cc(-c3cccc(Cl)c3)nc(N)n2)c(O)c1`, the inhibition at 10 µg/mL in assay [1] worked out at 65.8%.

As for `COc1ccc(-c2cc(-c3ccc(Cl)cc3Cl)nc(N)n2)c(O)c1`, the inhibition at 10 µg/mL in assay [1] came to 77.5%. Further, in assay [2], the Ratio stood at 2.

For the molecule `COc1cccc(-c2cc(-c3ccc(OC)cc3O)nc(N)n2)c1`, in assay [1], the inhibition at 10 µg/mL was 51.2%.

Take `COc1ccc(-c2cc(-c3ccc(F)cc3)nc(N)n2)c(O)c1`: the inhibition at 10 µg/mL in assay [1] is 64%.

`COc1ccc(-c2cc(-c3ccc(C)cc3)nc(N)n2)c(O)c1`: the inhibition at 10 µg/mL in assay [1] was 62.8%.

As to `COc1ccc(-c2cc(-c3ccc([N+](=O)[O-])cc3)nc(N)n2)c(O)c1`, the inhibition at 10 µg/mL in assay [1] is 58.5%.

In the case of `CCOc1ccc(O)c(-c2cc(-c3ccccc3)nc(N)n2)c1`, the inhibition at 10 µg/mL in assay [1] was 39.9%.

For `CC(=O)Oc1ccccc1C(=O)O` [ASPIRIN], the inhibition at 10 µg/mL in assay [1] worked out at 37.5%.

Usually inhibition stands for the change of the read-out against control, counted positive when it falls.

The values are drawn from ChEMBL document CHEMBL1949572, “Assessment of antiplatelet activity of 2-aminopyrimidines” (2012).
